M1 ag: M1 muscarinic receptor agonism. CHO-M1 cells, Fluo-4 calcium fluorescence, agonist mode; hits give high values. B-score at 10 µM. actives 3% (n = 64,000). AID 626;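 active = fluorescence rise, raw or as B-score row- and column-corrected plate score, outside the 99.7% band of its plate's samples, either direction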
MT1-MMP txn act: activates MT1-MMP transcription. HT1080 MT1-MMP promoter luciferase reporter, luminescence, overnight; hits give high values. activation factor at 10 µM. actives 0.16% (n = 86,000);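 active = activation factor of at least 2 for MT1-MMP transcription at 10 µM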
SF1 activator: SF-1 (human) activation; Q13285; CHO-K1 Gal4-SF-1 LBD luciferase reporter; % increase over DMSO SF-1-specific signal; activation, % at 10 µM; actives 1.9% (n = 65,000);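 active = activation above the mean activation of all tested compounds plus 3 SD, cut at about 50% in these data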
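Material: Transient Gal4-SF-1 LBD reporter, CHO-K1 | Input: 4,000 cells/well | Dosing: One dose, 10 µM compound, 1% DMSO | Incubation: 20 h compound treatment, 37 °C | Detection: SteadyLite luciferase luminescence | Evaluation: Percent activation relative to DMSO median and mock-transfected background | Benchmarks: DMSO-treated SF-1-transfected cells as negative, DMSO-treated mock-transfected cells lacking SF-1 as background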
RORa activator: RORA (human) activation; P35398; CHO-K1 Gal4-RORA LBD luciferase reporter, luminescence; percent increase over mock-subtracted basal signal; activation, % at 10 µM; actives 1.5% (n = 65,000); AID 560;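 active = activation above the mean of all tested compounds plus 3 SD, cut at about 49% in these data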;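 note: 0% = DMSO-treated RORA cells and 100% = added signal equal to DMSO minus mock-transfected cells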
Target sequence (P35398 whole entry, looked up, the tested form may be a part): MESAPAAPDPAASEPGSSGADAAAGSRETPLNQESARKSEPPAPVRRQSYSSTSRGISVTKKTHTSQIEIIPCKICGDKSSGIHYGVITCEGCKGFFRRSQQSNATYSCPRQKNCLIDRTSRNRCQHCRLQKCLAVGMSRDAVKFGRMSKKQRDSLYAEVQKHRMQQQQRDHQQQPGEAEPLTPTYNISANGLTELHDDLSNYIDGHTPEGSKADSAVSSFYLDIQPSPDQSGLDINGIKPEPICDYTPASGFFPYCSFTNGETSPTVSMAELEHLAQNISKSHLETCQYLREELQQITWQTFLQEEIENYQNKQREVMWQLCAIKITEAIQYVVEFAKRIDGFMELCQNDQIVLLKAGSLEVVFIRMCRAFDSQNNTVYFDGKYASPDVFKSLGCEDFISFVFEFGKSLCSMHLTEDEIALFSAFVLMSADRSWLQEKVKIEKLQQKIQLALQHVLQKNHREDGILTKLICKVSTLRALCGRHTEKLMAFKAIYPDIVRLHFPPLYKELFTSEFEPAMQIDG
M1 antag: antagonists of rat M1 muscarinic receptor | actives 3.4% (n = 64,000) | P08482 | B-score at 10 µM | AID 628 | CHO-M1 cells, Fluo-4 calcium, ACh EC80 antagonist mode; hits give low values;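 active = calcium fluorescence response, raw or row-and-column corrected B-score, differing from the plate sample mean either way at a set confidence level, mostly lower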
M1 ag confirm: rat M1 muscarinic agonism, confirmation. shares compounds with M1 ag. CHO-M1 cells, Fluo-4 calcium fluorescence, agonist mode; actives lie on both sides. fluorescence change (max-min) at 10 µM. actives 19% (n = 1,700). AID 1488;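 active = fluorescence change differs from the solvent-only DMSO control mean at a set confidence level in both duplicate runs; inconclusive = differs from solvent-only control mean in just one of two runs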;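 note: an EC20 dose of acetylcholine follows compound addition during the same imaging run; raw fluorescence intensity difference in instrument units with no normalization to controls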
M4 agonist ctr: counter-screen for M1 agonists: activity at rat M4 receptor | actives 9% (n = 1,700) | shares compounds with M1 ag | fluorescence change (max-min) at 10 µM | CHO M4/Gqi5 cells, Fluo-4 calcium fluorescence, agonist mode; actives lie on both sides | AID 1741;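 active = fluorescence change differing from the plate's solvent-only control wells at 99.7% confidence in both duplicates, whether higher or lower; inconclusive = differs from solvent controls in only one of two duplicates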
The depositor's hits bear a star; ? = inconclusive; / = no result given. Sampled rows, rich in hits. Any-hit rate of the full collection: about 6.3%.

SMILES	M1 ag	MT1-MMP txn act	SF1 activator	RORa activator	M1 antag	others
CCCC[C@@H]1C[C@H]1[C@@H](NP(=O)(c1ccccc1)c1ccccc1)c1ccc(Cl)cc1	/	1.1	/	/	/
COc1cccc(C2=NOC(C(=O)N3CCC4(CC3)OCCO4)C2)c1 (stereo not given)	0.36	1.5	56*	26	-0.041
O=S1(=O)CC2(N3CCOCC3)CCCCC21 (stereo not given)	-0.33	1.1	-2	-7	0.36
O=C1C2(c3ccccc3)CN3CN(C2)CC1(c1ccccc1)C3	/	1	/	/	/
O=c1cccc2n1CC1CC2CN(c2ncnc3c2cnn3-c2ccc(Cl)cc2)C1 (stereo not given)	-3.6*	1.2	6	-10	0.25
O=c1cccc2n1CC1CC2CN(S(=O)(=O)c2ccccc2)C1 (stereo not given)	/	1.4	/	/	/
Cc1ccccc1Cc1c(C)nc2nc(SCC(=O)N3CCC4(CC3)OCCO4)nn2c1C	/	1.1	/	/	/
CC1N(P(=O)(c2ccccc2)c2ccccc2)CC(O)(c2ccccc2)CC12CC2 (stereo not given)	/	1.4	/	/	/
CCCCn1c(O)c(C(CC)=NCc2ccc3c(c2)OCO3)c(=O)[nH]c1=O	4.3*	1	-8	3	-0.8	M1 ag confirm=5.3;M4 agonist ctr=-24
CC(C)CC12CN3CCN(CC(C3)C1O)C2 (stereo not given)	1.1	/	-11	-17	1.4*
O=C(C1CC(c2ccc(F)cc2)=NO1)N1CCC2(CC1)OCCO2 (stereo not given)	/	1.5	/	/	/
CCCc1[nH]nc2c1C1(C(=O)N(Cc3ccccc3)c3ccccc31)C(C(=O)OC)=C(N)O2 (stereo not given)	/	1.1	/	/	/
CCCN1[C@@H]2C[C@@H](O)CC[C@@H]2C[C@H]1C(=O)OC	/	1.2	/	/	/
COc1ccc(-n2c(=O)[nH]c3ccccc3c2=O)cc1	/	1.2	/	/	/
CCOC(=O)c1ccc(NC(=O)c2c(O)[nH]c(=O)[nH]c2=O)cc1	86*	1	7	12	0.27
Nc1ccccc1N=Cc1c(O)n(CCC2=CCCCC2)c(=O)[nH]c1=O	-0.012	1.1	78*	44	-0.27
C[C@H]1CCC[C@H](O)CCCCCc2cc(O)cc(O)c2C(=O)O1	-0.13	0.8	6	9	2.4*
C=CCC1(CN2CCCCCC2=O)C(=O)NC(=O)NC1=O	-0.64	1.1	4	-2	-0.48
CCCC/C=C/[C@@H](NP(=O)(c1ccccc1)c1ccccc1)c1ccccc1OC	/	1	/	/	/
COC(=O)[C@H]1C[C@H]2CC[C@H](O)C[C@H]2N1CC1CC1	/	1.1	/	/	/
COc1ccc(P2(=O)Nc3ccccc3N2)cc1	8.4*	1.6	-6	-20	-0.3	M1 ag confirm=154*;M4 agonist ctr=163*
CCOC(=O)[C@]1(C#N)[C@@H]2C=CC(C(C)=O)=CN2[C@@H](C(N)=O)[C@@H]1c1ccsc1	26*	1	-10	-5	-0.2
CNCC(O)c1cccc(OC(=O)c2ccccc2C)c1 (stereo not given)	-3.3*	1.1	18	-14	0.58	M1 ag confirm=-14;M4 agonist ctr=?
O=c1[nH]c(=O)n(CCC2=CCCCC2)c(O)c1C=Nc1cccc(F)c1	/	1.1	/	/	/
CCCc1[nH]nc2c1C1(C(=O)N(CC(N)=O)c3ccccc31)C(C(=O)OC)=C(N)O2 (stereo not given)	1.8	1.1	6	2	2.3*
O=S1(=O)CC2(N3CCOCC3)CCCCCCC21 (stereo not given)	2.9*	1.1	26	7	0.45	M1 ag confirm=-12;M4 agonist ctr=-39
COc1ccccc1OCCCn1cc(C(=O)c2ccco2)c2ccccc21	2.2	1.3	52*	65*	-0.083
CN(C)C1=NP(N(C)C)(N(C)C)=NC(c2ccccc2)=N1	-0.16	1.1	-8	17	-0.019
O=C(C1CC(c2ccc(Cl)c(Cl)c2)=NO1)N1CCC2(CC1)OCCO2 (stereo not given)	0.0069	1.4	30	73*	-2
CN1C(=O)/C(=C/c2ccc(N3CCCCCC3)o2)C(=O)NC1=S	/	2.2*	/	/	/
